Data on five compounds can be found in ChEMBL document CHEMBL1158748, “Microbial hydroxylation of bufalin by Cunninghamella blakesleana and Mucor spinosus” (J Nat Prod, 2005).

Common to all, as to type: functional, cell-based
One assay relates to Bel-7402. In words: Cytotoxicity against human Bel7402 cells after 72 hrs by MTT assay. Particulars: Bel-7402, 72 h. In a few lines:
(§1)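 Cells kept in RPMI 1640 with 10% (v/v) FBS and plated in 96-well plates. Test compounds added at dilutions of 10^-3-10² µmol/L, then incubated 72 h at 37 °C under 5% CO₂. Survival read by MTT. IC50 taken as the concentration (µmol/L) giving 50% inhibition of cell growth.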
Background: Tetrazolium assays rely on reduction of a dye to a coloured formazan, in cell work by metabolically active cells.

In the next assay the test system is BGC-823. In words: Cytotoxicity against human BGC823 cells after 72 hrs by MTT assay. Particulars: BGC-823, 72 h. The method in brief:
as §1

The test system of another assay is HeLa. In words: Cytotoxicity against human HeLa cells after 72 hrs by MTT assay. In a few lines:
as §1

Broadly, the IC50 is the concentration at which inhibition is half-maximal. Higher therefore signals lower potency.

Regarding `C[C@]12CC[C@H](O)C[C@H]1CC[C@@H]1[C@@H]2C[C@H](O)[C@]2(C)[C@@H](c3ccc(=O)oc3)CC[C@]12O`, the IC50 in the assay on Bel-7402 was 410 nM; in the assay on BGC-823, 420 nM; with HeLa it was 60 nM.
Consider `C[C@]12CC[C@H](O)C[C@H]1C[C@H](O)[C@@H]1[C@@H]2C[C@H](O)[C@]2(C)[C@@H](c3ccc(=O)oc3)CC[C@]12O`, for which the results for the IC50 with Bel-7402, in the assay on BGC-823 and in the assay on HeLa were 2900 nM, 5300 nM and 60 nM, respectively.
The compound `C[C@]12CC[C@H](O)C[C@@]1(O)C[C@H](O)[C@@H]1[C@@H]2CC[C@]2(C)[C@@H](c3ccc(=O)oc3)CC[C@]12O` displayed an IC50 in the assay with HeLa of 22 nM.
On to `C[C@]12CC[C@H](O)C[C@H]1CC[C@@H]1[C@@H]2C[C@@H](O)[C@]2(C)[C@@H](c3ccc(=O)oc3)CC[C@]12O`, for which the IC50 in the assay with Bel-7402 came to 26 nM; in the assay with BGC-823, 31 nM; with HeLa, 7.6 nM.
For `C[C@]12CC[C@H](O)C[C@H]1CC[C@@H]1[C@@H]2CC[C@]2(C)[C@@H](c3ccc(=O)oc3)CC[C@]12O` [BUFALIN] the same measures were 7 nM, 45 nM and 28 nM.
